The results in this text go back to ChEMBL document CHEMBL3792374, “Discovery of a ring-opened derivative of 3-n-butylphthalide bearing NO/H2S-donating moieties as a potential anti-ischemic stroke agent” (Eur J Med Chem, 2016).

The nature of series [1]: Antiplatelet activity in rabbit platelet-rich plasma assessed as inhibition of ADP-induced platelet aggregation at 0.1 mM preincubated for 5 mins followed by addition of ADP measured within 5 mins by Borns turbidimetric method. The class given is functional. Conditions: Oryctolagus cuniculus. The gist of the method: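 Rabbit carotid blood was citrated (3.8%, 9:1). PRP was obtained at 500 g for 10 min and PPP at 3000 g for 10 min. PRP was preincubated in duplicate for 5 min at 37 °C with 0.1 mM compound, plus carboxy-PTIO or BSS where indicated. ADP was then added and maximal light transmission recorded within 5 min, within 3 h of blood collection. Inhibition % was calculated versus control. Mean ± SD of three independent experiments.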

A short description of series [2]: Induction of nitric oxide release in potassium phosphate buffer at pH 7.4 at 0.1 mM after 150 mins by Griess assay. The class given is physicochemical. Conditions: pH 7.4, 2.5 h, 100 µM. The procedure, abridged:
(§1)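 Compound (0.1 mM) in PBS pH 7.4 containing 2% DMSO and 5.0 mM L-cysteine was held at 37 °C for 15–300 min. Samples were taken every 15 min up to 120 min, then every 30 min. Each sample was reacted with Griess reagent for 10 min at 37 °C and absorbance read at 540 nm. Nitrite was quantified from a nitrite standard curve. Means reported; intra-group variation <10%.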
(The Griess reaction detects nitrite, a stable product of nitric oxide.)

Series [3] can be described thus: Induction of nitric oxide release in potassium phosphate buffer at pH 7.4 at 0.1 mM after 300 mins by Griess assay. The series is classed as physicochemical. Conditions: pH 7.4, 5 h, 100 µM. The gist of the method:
as §1

Series [4] in a line: Induction of nitric oxide release in potassium phosphate buffer at pH 7.4 at 0.1 mM after 75 mins by Griess assay. The series is classed as physicochemical. The conditions noted are these: pH 7.4, 1.25 h, 100 µM. The procedure, abridged:
as §1

A short description of series [5]: Induction of nitric oxide release in potassium phosphate buffer at pH 7.4 at 0.1 mM after 180 mins by Griess assay. The series is classed as physicochemical. Conditions: pH 7.4, 3 h, 100 µM. The procedure, abridged: as §1
Series [6] in a line: Induction of nitric oxide release in potassium phosphate buffer at pH 7.4 at 0.1 mM after 60 mins by Griess assay. The series is classed as physicochemical. The conditions noted are these: pH 7.4, 1 h, 100 µM. The procedure, abridged:
as §1

In series [7] the test system is Liver. Description: Induction of hydrogen sulfide release in rat liver homogenate at 100 uM after 60 mins by microplate reader method (reference value: 1.03 to 1.21%). The class given is functional, tissue-based. The gist of the method: (§2)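 Compound was incubated at 37 °C for 0–90 min with fresh rat liver homogenate. The reaction was stopped with 1% zinc acetate and 10% trichloroacetic acid. N,N-dimethyl-p-phenylenediamine sulfate in 7.2 M HCl and FeCl3 in 1.2 M HCl were added, and absorbance was read at 670 nm after 10 min. Values were calculated against an NaHS standard curve as cumulative % conversion to H2S, n = 6.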

Series [8] can be described thus: Antiplatelet activity in rabbit platelet-rich plasma assessed as inhibition of ADP-induced platelet aggregation preincubated for 5 mins followed by addition of ADP measured within 5 mins by Borns turbidimetric method. The series is classed as functional. Conditions: Oryctolagus cuniculus. The gist of the method:
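Platelet-rich plasma from citrated rabbit carotid blood was preincubated in duplicate at 37 °C for 5 min with compound at 0.1, 0.2, 0.4, 0.8 or 1.6 mM. ADP-induced aggregation was then recorded turbidimetrically, as maximal light transmission within 5 min. Inhibition was calculated versus vehicle control, and IC50 values were derived. Mean ± SD, n = 6, ANOVA/Tukey.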

A short description of series [9]: Induction of nitric oxide release in potassium phosphate buffer at pH 7.4 at 0.1 mM after 240 mins by Griess assay. The series is classed as physicochemical. Conditions: pH 7.4, 4 h, 100 µM. The gist of the method:
as §1

The nature of series [10]: Induction of nitric oxide release in potassium phosphate buffer at pH 7.4 at 0.1 mM after 120 mins by Griess assay. The series is classed as physicochemical. The conditions noted are these: pH 7.4, 2 h, 100 µM. The gist of the method: as §1
Series [11] in a line: Induction of nitric oxide release in potassium phosphate buffer at pH 7.4 at 0.1 mM after 30 mins by Griess assay. The series is classed as physicochemical. Conditions: pH 7.4, 0.5 h, 100 µM. The procedure, abridged: as §1
A short description of series [12]: Induction of nitric oxide release in potassium phosphate buffer at pH 7.4 at 0.1 mM after 90 mins by Griess assay. The series is classed as physicochemical. Conditions: pH 7.4, 1.5 h, 100 µM. The procedure, abridged:
as §1

A short description of series [13]: Induction of nitric oxide release in potassium phosphate buffer at pH 7.4 at 0.1 mM after 45 mins by Griess assay. The series is classed as physicochemical. Conditions: pH 7.4, 0.75 h, 100 µM. The procedure, abridged:
as §1

The nature of series [14]: Induction of nitric oxide release in potassium phosphate buffer at pH 7.4 at 0.1 mM after 105 mins by Griess assay. The class given is physicochemical. The conditions noted are these: pH 7.4, 1.75 h, 100 µM. The gist of the method:
as §1

Series [15] is described as follows: Induction of nitric oxide release in potassium phosphate buffer at pH 7.4 at 0.1 mM after 15 mins by Griess assay. Conditions: pH 7.4, 0.25 h, 100 µM. The class given is physicochemical. The gist of the method:
as §1

In series [16] the test system is Liver. Description: Induction of hydrogen sulfide release in rat liver homogenate at 100 uM after 90 mins by microplate reader method (reference value: 1.03 to 1.21%). The class given is functional, tissue-based. The procedure, abridged: as §2
Series [17] relates to Liver. Description: Induction of hydrogen sulfide release in rat liver homogenate at 100 uM after 15 mins by microplate reader method (reference value: 1.03 to 1.21%). The series is classed as functional, tissue-based. The procedure, abridged:
as §2

Series [18] has as its system Liver. The series can be described thus: Induction of hydrogen sulfide release in rat liver homogenate at 100 uM after 30 mins by microplate reader method (reference value: 1.03 to 1.21%). The class given is functional, tissue-based. The gist of the method: as §2

What is called inhibition is the percentage by which the read-out fell short of the control. As usually defined, the IC50 is the concentration at which inhibition is half-maximal.

Turning to `S=c1cc(-c2ccc(OCCCCCN3CCNCC3)cc2)ss1`, in series [1], the inhibition at 100 µM amounted to 16.8%.
With `CCCCC(OC(=O)CN1CCN(CCCCCCOc2ccc(-c3cc(=S)ss3)cc2)CC1)c1ccccc1C(=O)Oc1ccc(/C=C/C(=O)OCCCCO[N+](=O)[O-])cc1OC` (racemic), the Activity worked out at 5.46 µM in series [2]; 5.56 µM in [3]; 4.4 µM in [4]; 5.48 µM in series [5]; 4 µM in series [6]; 1.81% with Liver [7]. The Activity worked out at 5.51 µM in series [9]; 5.3 µM in series [10]; 2 µM in series [11]; 4.8 µM in series [12]; 3.09 µM in series [13]; 5.1 µM in series [14]. Besides, the Activity came out at 1.45 µM in series [15], 1.82% with Liver [16], 0.95% in the series on Liver [17] and 1.05% in the series with Liver [18]. Further, the IC50 in series [8] came out at 390 µM. In addition, the inhibition at 100 µM in series [1] turned out to be 19.7%.
With `CCCCC(OC(=O)CCl)c1ccccc1C(=O)Oc1ccc(/C=C/C(=O)OCCO[N+](=O)[O-])cc1OC` (racemic), in [1], the inhibition at 100 µM turned out to be 18%.
Regarding `CCCCC(OC(=O)CN1CCN(CCOc2ccc(-c3cc(=S)ss3)cc2)CC1)c1ccccc1C(=O)Oc1ccc(/C=C/C(=O)OCCCCCCO[N+](=O)[O-])cc1OC` (racemic), the Activity was 9.25 µM in series [2]; 9.57 µM in series [3]; 7.84 µM in series [4]; 9.29 µM in [5]; 6.58 µM in series [6]; 3.74% in the series with Liver [7]. In addition, the Activity in [9] was 9.44 µM; in series [10] it was 8.76 µM; in series [11], 4.21 µM; in series [12], 8.14 µM; in [13], 5.98 µM; in series [14], 8.64 µM. Further, the Activity in series [15] turned out to be 2.37 µM; with Liver [16] it was 3.82%; with Liver [17], 2.62%; in the series with Liver [18], 2.83%. Moreover, the IC50 in series [8] came out at 210 µM. Also, the inhibition at 100 µM in [1] was determined as 19.7%.
Regarding `CCCCC(OC(=O)CN1CCN(CCOc2ccc(-c3cc(=S)ss3)cc2)CC1)c1ccccc1C(=O)Oc1ccc(/C=C/C(=O)OCCO[N+](=O)[O-])cc1OC` (racemic), the inhibition at 100 µM in series [1] is 19.7%.
The same measure, in the same setting: to `CCCCC(OC(=O)CN1CCN(CCCCCOc2ccc(-c3cc(=S)ss3)cc2)CC1)c1ccccc1C(=O)Oc1ccc(/C=C/C(=O)OCCCCCCO[N+](=O)[O-])cc1OC` (racemic) belongs 19.7%; to `CCCCC(OC(=O)CN1CCN(CCCOc2ccc(-c3cc(=S)ss3)cc2)CC1)c1ccccc1C(=O)Oc1ccc(/C=C/C(=O)OCCO[N+](=O)[O-])cc1OC` (racemic), 19.7%.
As to `CCCCC(OC(=O)CN1CCN(CCCCCCOc2ccc(-c3cc(=S)ss3)cc2)CC1)c1ccccc1C(=O)Oc1ccc(/C=C/C(=O)OCCO[N+](=O)[O-])cc1OC` (racemic), the Activity in series [2] was found to be 7.28 µM; in series [3], 7.51 µM; in [4], 5.53 µM; in series [5] it was 7.47 µM; in series [6] it was 4.98 µM; in the series on Liver [7], 2.39%. In addition, the Activity worked out at 7.51 µM in series [9]; 6.88 µM in [10]; 3.17 µM in series [11]; 5.97 µM in [12]; 4.13 µM in series [13]; 6.41 µM in [14]. Also, the Activity in series [15] came out at 1.96 µM; in the series on Liver [16] it was 2.41%; in the series with Liver [17] it was 1.6%; in the series on Liver [18] it was 1.73%. Besides, the IC50 in series [8] came to 430 µM. Also, the inhibition at 100 µM in series [1] is 19.7%.
`CCCCC(OC(=O)CN1CCN(CCOc2ccc(-c3cc(=S)ss3)cc2)CC1)c1ccccc1C(=O)Oc1ccc(/C=C/C(=O)OCCCCO[N+](=O)[O-])cc1OC` (racemic): the inhibition at 100 µM in [1] came out at 19.7%.
Same read-out and setting: to `CCCCC(OC(=O)CN1CCN(CCCCCOc2ccc(-c3cc(=S)ss3)cc2)CC1)c1ccccc1C(=O)Oc1ccc(/C=C/C(=O)OCCCCO[N+](=O)[O-])cc1OC` (racemic) belongs 19.7%.
With `CCCCC(OC(=O)CN1CCN(CCCCOc2ccc(-c3cc(=S)ss3)cc2)CC1)c1ccccc1C(=O)Oc1ccc(/C=C/C(=O)OCCCCO[N+](=O)[O-])cc1OC` (racemic), the Activity is 8.32 µM in series [2]; 8.37 µM in series [3]; 7.04 µM in [4]; 8.34 µM in series [5]; 6.13 µM in series [6]; 2.71% in the series on Liver [7]. Further, the Activity in series [9] was found to be 8.25 µM; in series [10], 8.37 µM; in series [11], 3.86 µM; in series [12], 7.45 µM; in [13], 4.58 µM; in series [14] it was 8.3 µM. For the same compound, the Activity in series [15] is 2.1 µM; in the series on Liver [16], 2.72%; in the series with Liver [17], 1.74%; in the series with Liver [18], 1.85%. In addition, in [8], the IC50 was 360 µM. The inhibition at 100 µM in series [1] came to 19.7%.
Regarding `CCCCC(OC(=O)CN1CCN(CCCCCOc2ccccc2)CC1)c1ccccc1C(=O)Oc1ccc(/C=C/C(=O)OCCO[N+](=O)[O-])cc1OC` (racemic), in series [1], the inhibition at 100 µM came out at 19.8%.
Consider `CCCCC(OC(=O)CN1CCN(CCCOc2ccc(-c3cc(=S)ss3)cc2)CC1)c1ccccc1C(=O)Oc1ccc(/C=C/C(=O)OCCCCO[N+](=O)[O-])cc1OC` (racemic), for which the Activity in series [2] stood at 3.25 µM; in series [3], 3.32 µM; in series [4], 2.36 µM; in series [5], 3.23 µM; in series [6], 2.22 µM; in the series with Liver [7], 1.21%. The Activity in series [9] stood at 3.32 µM; in series [10], 3.18 µM; in [11], 1.27 µM; in [12], 2.56 µM; in series [13], 1.89 µM; in series [14], 2.98 µM. Also, the Activity in series [15] worked out at 0.91 µM; in the series with Liver [16], 1.23%; in the series on Liver [17], 0.65%; with Liver [18] it was 0.83%. Besides, the IC50 in series [8] turned out to be 430 µM. For the same compound, the inhibition at 100 µM in [1] is 19.7%.
Turning to `CCCCC(OC(=O)CN1CCN(CCCCCOc2ccc(-c3cc(=S)ss3)cc2)CC1)c1ccccc1C(=O)Oc1ccc(/C=C/C(=O)OC)cc1OC` (racemic), the inhibition at 100 µM in series [1] came to 27.8%.
Turning to `CCCCC(OC(=O)CN1CCN(CCCOc2ccc(-c3cc(=S)ss3)cc2)CC1)c1ccccc1C(=O)Oc1ccc(/C=C/C(=O)OCCCCCCO[N+](=O)[O-])cc1OC` (racemic), in series [1], the inhibition at 100 µM came out at 19.7%.
The same measure, in the same setting: to `CCCCC(OC(=O)CN1CCN(CCCCOc2ccc(-c3cc(=S)ss3)cc2)CC1)c1ccccc1C(=O)Oc1ccc(/C=C/C(=O)OCCO[N+](=O)[O-])cc1OC` (racemic) belongs 19.7%.
